KLK7 zymogen act = activators of human kallikrein-7 zymogen; purified proKLK7, EDANS-DABCYL substrate fluorescence; 100% is mature enzyme control, 0% vehicle; P49862; 370,000 compounds, 0.9% hits; activation, % at 7 µM;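 active = activation above the mean of all tested compounds plus 3 SD, computed per campaign excluding outliers beyond control limits, cut at about 13% in these data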
Tn7 DDE FP = inhibitors of Tn7 peptide binding to human fibrin DD(E); FP displacement of FITC-Tn7 peptide from fibrin DD(E); 0% = median of compound wells per plate; 370,000 compounds, 0.13% hits; inhibition, % at 8.3 µM; P02675; AID 720508;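 active = inhibition above the mean of compounds falling within the control limits plus 3 SD of them, cut at about 14% in these data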;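 also: 0% = plate median of compound wells and 100% = 10 µM Aha-Tn7 peptide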
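system = human fibrin DD(E) protein | quantity = DD(E) 2 µM final | medium = Tris/NaCl/CaCl2 buffer, pH 7.8 | also added = labelled Tn7 tracer, 0.1 µM | compound dosing = single point at 8.3 µM | timing = compound with protein 10 min, then 3 h after probe, room temperature | signal = FP measurement | benchmarks = Aha-Tn7 high control | repeats = one replicate per compound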
Tn6 DDE FP = DD(E)-Tn6 binding inhibition, primary FP screen | 370,000 compounds, 0.21% hits | inhibition, % at 8.3 µM | Fibrin DD(E) TRITC-Tn6 fluorescence polarization displacement;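 active = inhibition above a per-campaign cutoff: mean of compounds within control limits plus 3 SD, cut at about 15% in these data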;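 also: 0% = median of all compound wells on the plate and 100% = blocking peptide control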
Neddylation inh = blocks human cullin neddylation | 360,000 compounds, 0.58% hits | calls only at 25 µM | P61081+Q13564 | TR-FRET cullin neddylation, biochemical; in the data active = inhibition above about 36%
Target sequence (P61081 whole entry, looked up): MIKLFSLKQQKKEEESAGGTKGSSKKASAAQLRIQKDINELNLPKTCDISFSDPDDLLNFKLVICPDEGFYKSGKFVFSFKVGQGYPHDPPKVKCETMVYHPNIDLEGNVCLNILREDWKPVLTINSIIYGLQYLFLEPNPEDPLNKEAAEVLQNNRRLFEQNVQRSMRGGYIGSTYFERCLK
Target sequence (Q13564 whole entry, looked up): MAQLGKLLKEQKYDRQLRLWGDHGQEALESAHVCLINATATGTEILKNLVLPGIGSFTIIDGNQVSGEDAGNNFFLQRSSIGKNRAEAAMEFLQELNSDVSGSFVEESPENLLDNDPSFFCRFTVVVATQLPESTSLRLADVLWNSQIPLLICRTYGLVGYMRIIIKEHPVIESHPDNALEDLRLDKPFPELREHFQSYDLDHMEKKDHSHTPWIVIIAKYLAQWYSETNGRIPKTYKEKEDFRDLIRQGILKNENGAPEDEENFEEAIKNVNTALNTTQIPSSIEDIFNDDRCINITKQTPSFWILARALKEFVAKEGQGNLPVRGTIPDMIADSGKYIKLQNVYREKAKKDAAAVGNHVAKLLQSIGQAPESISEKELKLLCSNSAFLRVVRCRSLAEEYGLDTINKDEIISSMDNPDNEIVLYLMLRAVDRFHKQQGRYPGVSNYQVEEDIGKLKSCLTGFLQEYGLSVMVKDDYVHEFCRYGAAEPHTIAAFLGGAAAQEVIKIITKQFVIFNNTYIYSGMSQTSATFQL
MT1-MMP act inh = inhibitors of human MT1-MMP activation; P50281; HT1080 RFP-PRO-GFP cells, GFP/RFP ratio fluorescence, overnight; percent of plate control window, DMSO zero; GFP/RFP ratio change, % at 20 µM; 360,000 compounds, 0.061% hits; AID 651647;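 active = GFP/RFP ratio change of at least 30% with cell ATP level not reduced by more than half and red fluorescence within 50% of control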
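Material: RFP-PRO-GFP reporter HT1080 cells. Dosing: single-point 20 µM compound, 1% DMSO. Controls: DMSO and RFP-L50D-GFP cell wells. Timing: cells overnight before dosing, compound overnight, 37 °C, 5% CO2. Measure: GFP/RFP fluorescence ratio.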
SKN-1 inh = inhibitors of C. elegans SKN-1; inhibition, % at 21.8 µM; 360,000 compounds, 0.49% hits; C. elegans VP596 Pgst-4::GFP/RFP ratio, acrylamide-induced, 24 h; AID 624304;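 active = interference check ratio from 0.5 to 1.5 plus GFP to RFP signal ratio inhibition reaching or exceeding a fixed threshold, cut at about 30% in these data, passing the limit was not always enough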
Tn7 DDE conf = confirmation of inhibitors of Tn7 binding to human fibrin DD(E) | shares compounds with Tn7 DDE FP | FP displacement of TRITC-Tn7 peptide from DD(E); 0% set at plate's compound-well median | inhibition, % at 8.3 µM | 460 compounds, 5% hits | AID 720628;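 active = inhibition above the campaign cutoff, the mean of compounds within control limits plus 3 SD, cut at about 14% in these data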;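 also: 100% = median FP of high control wells holding Aha-Tn7 inhibitor peptide; displacers lower polarization since freed probe rises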
Tn7 DDE ctr = counter-screen for inhibitors of Tn7 peptide binding to fibrin DD(E) | inhibition, % at 8.3 µM | 460 compounds, 3% hits | shares compounds with Tn7 DDE FP | AID 720633 | TRITC-Tn7 probe displacement, fluorescence polarization;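 active = inhibition above the cutoff, the mean of compounds lying between the control bounds plus 3 SD of those compounds, cut at about 17% in these data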;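 also: 0% = median of compound sample wells and 100% = excess unlabeled Aha-Tn7 peptide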
An asterisk follows results filed as active; i = inactive; / = no result given. Sampled rows, rich in hits. Any-hit rate of the full collection: about 2.2%.

SMILES	KLK7 zymogen act	Tn7 DDE FP	Tn6 DDE FP	Neddylation inh	MT1-MMP act inh	SKN-1 inh	Tn7 DDE conf	Tn7 DDE ctr
O=C(CNc1n[nH]c(=O)[nH]c1=O)N/N=C/c1ccccc1	0	15*	3	/	/	/	5	4
COc1ccccc1-c1ccccc1C1=CC(=O)CC(C)(C)C1=O	0	14*	0	i	1	-6	3	1
CC[C@@]12C(=O)N(c3ccc(OC)cc3)C(=O)N1[C@H](c1ccc(Cl)cc1)[C@@H]1C(=O)N(C3CCCCC3)C(=O)[C@@H]12	0	16*	3	i	-1	6	7	-1
CCc1ccc(C(C)NC(=O)/C(C#N)=C\c2cn[nH]c2-c2ccccc2)cc1 (stereo not drawn)	0	14*	5	i	-2	5	12	9
CCN(C(=O)COC(=O)c1cc(Cl)ccc1OC)c1c(N)n(Cc2ccccc2)c(=O)[nH]c1=O	0	14*	11	i	-3	5	-1	-4
O=C(Nc1ccc(OC(=O)c2ccco2)cc1)c1ccco1	0	3	-1	i	-5	-35	/	/
CCOC(=O)C1=C(C)Nc2ccccc2N/C1=N\S(=O)(=O)c1cccc(Cl)c1	0	16*	0	i	3	-12	7	-1
O=C(COC(=O)CNC(=O)c1cccs1)Nc1ccc(C(F)(F)F)cc1[N+](=O)[O-]	0	15*	7	i	0	16	-2	-2
Cc1cc(C(F)(F)F)nc(SCC(=O)Nc2ccccc2)n1	0	-3	-10	i	1	-8	/	/
COc1ccc(CNC(=O)[C@H](C)N2C(=O)N3CCc4c([nH]c5ccccc45)[C@@]3(C)C2=O)cc1OC	0	4	-4	i	-2	19	/	/
OCCOCCn1c(C(CO)Nc2nc(-c3ccccc3Br)cs2)nc2ccccc21 (stereo not drawn)	0	14*	4	i	-4	-4	4	5
c1ccc(-c2ccc(CNC3CC3)cc2)cc1	0	14*	10	i	2	2	6	-1
CCOc1cc(/C=C2\CCCc3c2nc2ccccc2c3C(=O)O)ccc1OC	5	64*	-1	i	-57	-40	31*	-2
CC(C)CN(C(=O)COC(=O)C1c2ccccc2Oc2ccccc21)C1CCS(=O)(=O)C1 (stereo not drawn)	-1	2	-2	i	1	-5	/	/
COc1ccccc1N1CCN(C(=O)c2oc3ccc(F)cc3c2C)CC1	1	16*	-4	i	0	-5	0	-1
CC1(C(=O)NS(=O)(=O)c2ccccc2)CCN1C(=O)C1(c2ccccc2)CCCC1 (stereo not drawn)	0	2	3	i	-1	-1	/	/
O=C(NC(=O)c1ccc(C(F)(F)F)cc1)Nc1ccc(-c2cnco2)cc1	0	14*	0	i	1	0	-2	-3
CCCNC(=O)C1(C)CCCN(C(=O)c2cccnc2Oc2ccccc2)C1 (stereo not drawn)	0	14*	6	i	2	2	4	6
NS(=O)(=O)c1ccc(CNC(=O)Cc2ccccc2[N+](=O)[O-])cc1	0	15*	2	i	0	9	0	2
Cc1nnc(Sc2nc3c(c(=O)n(C)c(=O)n3C)n2Cc2ccc(Cl)cc2)s1	0	-2	-2	i	-3	9	/	/
COC(=O)c1[nH]c2ccccc2c1NC(=O)CN1CC(C)OC(C)C1 (stereo not drawn)	0	-2	-1	i	-1	-7	/	/
C=CCNC(=O)c1cc(Cl)ccc1Cl	0	6	-1	i	5	-1	/	/
COc1cc(NC(=O)c2cccnc2)c(Cl)cc1NC(=O)c1ccc(Cl)cc1	0	6	-4	/	3	15	/	/
N/C(=N\OC(=O)Cc1ccc(-c2ccccc2)cc1)c1cccc([N+](=O)[O-])c1	0	14*	5	i	2	-5	8	5
COc1cc2cc(C(=O)N/N=C/c3ccccc3Cl)[nH]c2cc1OC	2	4	0	/	11	-5	/	/
SMILES	KLK7 zymogen act	Tn7 DDE FP	Tn6 DDE FP	Neddylation inh	MT1-MMP act inh	SKN-1 inh	Tn7 DDE conf	Tn7 DDE ctr
Cn1c(=O)c(Nc2ccc(O)cc2)c2c3c(cccc31)C(=O)c1ccccc1-2	0	16*	3	i	-164	-12	9	5
Cc1ccc(NC(=O)CS(=O)CC(=O)N(c2ccc(C)cc2)C(C)C(=O)NC2CCCCC2)cc1 (stereo not drawn)	0	15*	13	i	-2	-5	9	7
CN1CCN(CC(=O)Nc2sc3c(c2C(=O)Nc2ccccc2)CCCC3)CC1	0	-3	0	i	2	9	/	/
COc1ccccc1NS(=O)(=O)c1cccc(C(=O)NCC(c2ccco2)N(C)C)c1 (stereo not drawn)	0	14*	10	i	2	-13	-1	0
CCn1cc(C2C3=C(CC(C)(C)CC3=O)N(c3ccccc3)C3=C2C(=O)CC(C)(C)C3)c(C)n1	-1	7	-11	i	-3	6	/	/
Cc1ccc(NC(=O)C2CC(O)CN2C(=O)OCc2ccccc2)cc1C (stereo not drawn)	0	15*	5	i	-1	23	7	3
CCOc1cc(C(C(=O)NCC2CCCO2)N(C(=O)Cn2nnc3ccccc32)c2ccc(NC(C)=O)cc2)ccc1O (stereo not drawn)	0	31*	1	i	3	-7	-2	-7
COc1ccc(CCN(C(=O)/C=C/C(=O)O)C2CC(=O)N(c3ccccc3)C2=O)cc1 (stereo not drawn)	0	4	1	i	1	-6	/	/
CCOC(=O)Cn1c(-c2ccccc2)cc(SC)c(C#N)c1=O	-1	14*	-3	i	1	-1	3	-3
CC1CCCN(CCCNC(=O)c2cc3c(Cl)nc4ccccc4c3s2)C1 (stereo not drawn)	0	1	9	i	4	0	/	/
CS(=O)(=O)c1ccccc1C(=O)Nc1ccc(-c2nc3ccccc3[nH]2)cc1	0	-4	3	i	1	-7	/	/
Cc1cc2nc3c(=O)n(C4CCCCC4)c(=O)[nH]c3nc2cc1N	-1	25*	-4	i	-135	-44	17*	8
CCOC(=O)C1C(=O)NC(c2ccccc2)=NC1c1ccc(Br)cc1 (stereo not drawn)	0	-9	0	i	2	0	/	/
COC(=O)c1ccccc1NC(=O)N1CCN(c2ccccc2F)CC1	0	5	-2	i	5	0	/	/
